Assay results published in ChEMBL document CHEMBL1152244, “Proteochemometrics analysis of substrate interactions with dengue virus NS3 proteases” (Bioorg Med Chem, 2008).
Non-standard residues stand in square brackets, D forms with d. Residues, ends and D or L forms follow the SMILES beside them. Tyr(3-NO2) = N[C@@H](Cc1ccc(O)c([N+](=O)[O-])c1)C(=O)O; 2Abz = Nc1ccccc1C(=O)O

Assays:
[1] = test system: dengue virus type 1; assay: Activity of dengue virus 1 recombinant NS3 protease expressed in Escherichia coli C41(DE3) by fluorogenic assay
How it was run: (§1)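 NS2B(H)-NS3pro from inclusion bodies, Ni-chelate and gel filtration purified under 8 M urea, refolded by dialysis. Internally quenched Abz–RRRR-XXXX–nY–NH2 peptides, 1–100 µM (12 points), enzyme 150–200 nM, 50 mM Tris–HCl pH 9.0, 20% glycerol, 37 °C. Cleavage read as fluorescence, ex 320/em 420 nm. Initial rates fitted to give Km and kcat, averaged over ≥3 independent measurements.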

[2] = test system: dengue virus type 2; assay: Activity of dengue virus 2 recombinant NS3 protease expressed in Escherichia coli C41(DE3) by fluorogenic assay; how it was run: as §1
[3] = test system: dengue virus type 3; assay: Activity of dengue virus 3 recombinant NS3 protease expressed in Escherichia coli C41(DE3) by fluorogenic assay; how it was run: as §1
[4] = test system: dengue virus type 4; assay: Activity of dengue virus 4 recombinant NS3 protease expressed in Escherichia coli C41(DE3) by fluorogenic assay; how it was run: as §1

NC(=O)[C@H](Cc1ccc(O)c([N+](=O)[O-])c1)NC(=O)[C@H](Cc1cnc[nH]1)NC(=O)[C@@H]1CCCN1C(=O)[C@H](CO)NC(=O)[C@H](Cc1cnc[nH]1)NC(=O)c1ccccc1N (H-[2Abz]HSPH[Tyr(3-NO2)]-NH2)
Km [1]: 16.7 µM | kcat [1]: 0.00633 s⁻¹ | Km [2]: 5.77 µM | kcat [2]: 0.00117 s⁻¹ | Km [3]: 19.6 µM | kcat [3]: 0.000833 s⁻¹ | Km [4]: 7.25 µM | kcat [4]: 0.00417 s⁻¹

NC(=O)[C@H](Cc1ccc(O)c([N+](=O)[O-])c1)NC(=O)[C@@H]1CCCN1C(=O)[C@@H]1CCCN1C(=O)CNC(=O)c1ccccc1N (H-[2Abz]GPP[Tyr(3-NO2)]-NH2)
Km [1]: 16.9 µM | kcat [1]: 0.02 s⁻¹ | Km [2]: 5.15 µM | kcat [2]: 0.00283 s⁻¹ | Km [3]: 18.7 µM | kcat [3]: 0.00733 s⁻¹ | Km [4]: 8.15 µM | kcat [4]: 0.022 s⁻¹

C[C@@H](O)[C@H](NC(=O)CNC(=O)c1ccccc1N)C(=O)NCC(=O)N[C@@H](CC(N)=O)C(=O)N[C@@H](Cc1ccc(O)c([N+](=O)[O-])c1)C(N)=O (H-[2Abz]GTGN[Tyr(3-NO2)]-NH2)
Km [1]: 22.1 µM | kcat [1]: 0.0462 s⁻¹ | Km [2]: 3.05 µM | kcat [2]: 0.00483 s⁻¹ | Km [3]: 20.9 µM | kcat [3]: 0.0128 s⁻¹ | Km [4]: 10.7 µM | kcat [4]: 0.0855 s⁻¹

CC(C)[C@H](NC(=O)[C@@H](NC(=O)CNC(=O)c1ccccc1N)[C@@H](C)O)C(=O)N[C@@H](CC(N)=O)C(=O)N[C@@H](Cc1ccc(O)c([N+](=O)[O-])c1)C(N)=O (H-[2Abz]GTVN[Tyr(3-NO2)]-NH2)
Km [1]: 10.5 µM | kcat [1]: 0.0193 s⁻¹ | Km [2]: 6.5 µM | kcat [2]: 0.0055 s⁻¹ | Km [3]: 12.6 µM | kcat [3]: 0.00967 s⁻¹ | Km [4]: 11.8 µM | kcat [4]: 0.0735 s⁻¹

C[C@H](NC(=O)[C@H](CO)NC(=O)c1ccccc1N)C(=O)NCC(=O)N[C@@H](Cc1ccc(O)c([N+](=O)[O-])c1)C(N)=O (H-[2Abz]SAG[Tyr(3-NO2)]-NH2)
Km [1]: 28.4 µM | kcat [1]: 0.282 s⁻¹ | Km [2]: 3.61 µM | kcat [2]: 0.0423 s⁻¹ | Km [3]: 20.9 µM | kcat [3]: 0.0685 s⁻¹ | Km [4]: 15.2 µM | kcat [4]: 0.461 s⁻¹

NC(=O)[C@H](Cc1ccc(O)c([N+](=O)[O-])c1)NC(=O)[C@H](CC(=O)O)NC(=O)[C@H](CS)NC(=O)[C@H](Cc1cnc[nH]1)NC(=O)[C@H](CO)NC(=O)c1ccccc1N (H-[2Abz]SHCD[Tyr(3-NO2)]-NH2)
Km [1]: 26.3 µM | kcat [1]: 0.0685 s⁻¹ | Km [2]: 11.4 µM | kcat [2]: 0.0123 s⁻¹ | Km [3]: 11.3 µM | kcat [3]: 0.0285 s⁻¹ | Km [4]: 9.77 µM | kcat [4]: 0.0783 s⁻¹

CSCC[C@H](NC(=O)CNC(=O)[C@H](C)NC(=O)[C@H](C)NC(=O)c1ccccc1N)C(=O)N[C@@H](Cc1ccc(O)c([N+](=O)[O-])c1)C(N)=O (H-[2Abz]AAGM[Tyr(3-NO2)]-NH2)
Km [1]: 17.9 µM | kcat [1]: 0.0818 s⁻¹ | Km [2]: 2.46 µM | kcat [2]: 0.00917 s⁻¹ | Km [3]: 12.1 µM | kcat [3]: 0.012 s⁻¹ | Km [4]: 8.22 µM | kcat [4]: 0.0852 s⁻¹

C[C@H](NC(=O)c1ccccc1N)C(=O)N[C@@H](Cc1cnc[nH]1)C(=O)N[C@@H](CO)C(=O)N[C@@H](CS)C(=O)N[C@@H](Cc1ccc(O)c([N+](=O)[O-])c1)C(N)=O (H-[2Abz]AHSC[Tyr(3-NO2)]-NH2)
Km [2]: 5.63 µM | kcat [2]: 0.00433 s⁻¹ | Km [4]: 4.21 µM | kcat [4]: 0.0305 s⁻¹

CC(C)[C@H](NC(=O)CNC(=O)[C@H](CO)NC(=O)c1ccccc1N)C(=O)N[C@@H](CS)C(=O)N[C@@H](Cc1ccc(O)c([N+](=O)[O-])c1)C(N)=O (H-[2Abz]SGVC[Tyr(3-NO2)]-NH2)
Km [2]: 4.26 µM | kcat [2]: 0.0163 s⁻¹ | Km [3]: 19.7 µM | kcat [3]: 0.0292 s⁻¹ | Km [4]: 7.06 µM | kcat [4]: 0.0757 s⁻¹

CSCC[C@H](NC(=O)[C@H](C)NC(=O)[C@H](C)NC(=O)[C@H](CO)NC(=O)c1ccccc1N)C(=O)N[C@@H](Cc1ccc(O)c([N+](=O)[O-])c1)C(N)=O (H-[2Abz]SAAM[Tyr(3-NO2)]-NH2)
Km [1]: 16.3 µM | kcat [1]: 0.153 s⁻¹ | Km [2]: 3.33 µM | kcat [2]: 0.026 s⁻¹ | Km [3]: 13.8 µM | kcat [3]: 0.03 s⁻¹ | Km [4]: 14.3 µM | kcat [4]: 0.219 s⁻¹

C[C@H](NC(=O)[C@H](CC(N)=O)NC(=O)c1ccccc1N)C(=O)N[C@@H](CS)C(=O)N[C@@H](CS)C(=O)N[C@@H](Cc1ccc(O)c([N+](=O)[O-])c1)C(N)=O (H-[2Abz]NACC[Tyr(3-NO2)]-NH2)
Km [1]: 8.81 µM | kcat [1]: 0.0138 s⁻¹ | Km [2]: 3.21 µM | kcat [2]: 0.00467 s⁻¹ | Km [3]: 13 µM | kcat [3]: 0.0102 s⁻¹ | Km [4]: 3.03 µM | kcat [4]: 0.0372 s⁻¹

CC(C)[C@H](NC(=O)[C@H](C)NC(=O)[C@H](C)NC(=O)c1ccccc1N)C(=O)N[C@@H](CC(=O)O)C(=O)N[C@@H](Cc1ccc(O)c([N+](=O)[O-])c1)C(N)=O (H-[2Abz]AAVD[Tyr(3-NO2)]-NH2)
Km [1]: 31.4 µM | kcat [1]: 0.0352 s⁻¹ | Km [2]: 18.3 µM | kcat [2]: 0.0125 s⁻¹ | Km [3]: 21.2 µM | kcat [3]: 0.0153 s⁻¹ | Km [4]: 36.9 µM | kcat [4]: 0.113 s⁻¹
